Measured values taken from article PMC6959550 (Journal of medicinal chemistry, 2017).

Tests used:
[1] = target: T1, TRPV1 (Homo sapiens, UniProt Q8NER1); test: Activity type at TRPV1
[2] = target: T1, TRPV1; test: Predicted improvement of specific to nonspecific binding from Kd/Ki and Log P; details: from Log P values
[3] = target: T1, TRPV1; assay type: binding; details: treated versus control
[4] = target: T1, TRPV1; test: Time course of binding of 13 to human TRPV1 and its release
Method in brief: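 Membranes (~20 μg protein) from CHO cells expressing human TRPV1 were incubated with the tritiated test ligand in DPBS with 0.25 mg/mL BSA at 37 °C for varied times. Alternatively, after 60 min, 50 nM unlabeled reference vanilloid was added for varied times at 37 °C or at 0 °C after chilling. Workup: α1-acid glycoprotein (2 mg/mL stock), 10 min at 0 °C, pelleting, scintillation counting. Values relative to controls; triplicate means.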

[5] = target: T1, TRPV1; assay type: binding; details: human versus rat TRPV1

T1 sequence (Q8NER1 whole entry): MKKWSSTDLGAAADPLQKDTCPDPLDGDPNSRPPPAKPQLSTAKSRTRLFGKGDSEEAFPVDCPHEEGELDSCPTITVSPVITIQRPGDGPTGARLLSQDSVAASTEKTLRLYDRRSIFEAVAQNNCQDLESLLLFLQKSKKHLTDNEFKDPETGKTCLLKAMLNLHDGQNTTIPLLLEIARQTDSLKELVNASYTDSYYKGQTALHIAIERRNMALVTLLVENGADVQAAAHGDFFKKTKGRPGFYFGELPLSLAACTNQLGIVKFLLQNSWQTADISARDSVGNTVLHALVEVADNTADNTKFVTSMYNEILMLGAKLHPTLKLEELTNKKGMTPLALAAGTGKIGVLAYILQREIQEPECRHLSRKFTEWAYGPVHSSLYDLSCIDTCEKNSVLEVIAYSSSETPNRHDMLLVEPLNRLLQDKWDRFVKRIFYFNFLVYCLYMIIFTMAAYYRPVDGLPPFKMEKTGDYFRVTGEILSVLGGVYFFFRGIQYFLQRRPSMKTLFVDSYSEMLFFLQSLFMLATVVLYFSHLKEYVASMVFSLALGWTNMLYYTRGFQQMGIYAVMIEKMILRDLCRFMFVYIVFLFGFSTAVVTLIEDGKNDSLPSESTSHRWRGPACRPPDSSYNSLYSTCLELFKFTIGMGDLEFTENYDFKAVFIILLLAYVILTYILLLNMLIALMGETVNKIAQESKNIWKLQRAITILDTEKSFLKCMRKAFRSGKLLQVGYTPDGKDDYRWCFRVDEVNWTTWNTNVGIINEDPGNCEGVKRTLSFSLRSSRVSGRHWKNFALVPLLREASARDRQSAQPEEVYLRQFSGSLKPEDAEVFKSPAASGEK

Compound | activity [1] | Improvement over 1 from the formula ((Kd RTX × 10^LogP RTX)/(Ki compound × 10^Log P compound)) [2] | change of affinity by PMA and cyclosporin A treatment [3] | specific binding at 0 °C over the time for assay workup ([4]; 0 °C, after nonradioactive 1 (50 nM)) | time by which specific binding was largely complete ([4]; 37 °C) | time for almost full release of specifically bound ligand ([4]; 37 °C, after nonradioactive 1 (50 nM)) | human TRPV1 less sensitive (weaker binding) than rat/rodent TRPV1 [5]
CC(C)(C)c1ccc2c(c1)CC[C@H]2NC(=O)Nc1cccc2cnccc12 [A-778317, 1-((R)-5-tert-butyl-indan-1-yl)3-isoquinolin-5-yl-urea] | antagonist |  |  |  |  |  | 
CC1CCN(c2nc(C(F)(F)F)ccc2CNC(=O)Nc2cccc3c2OCC(=O)N3)CC1 [compound 12, 1-((2-(4-methylpiperidin-1-yl)-6-(trifluoromethyl)pyridin-3-yl)methyl)-3-(3-oxo-3,4-dihydro-2H-benzo[b][1,4]oxazin-8-yl)urea] | antagonist | 45.6 fold |  |  |  |  | 
[3H]CC1([3H])CCN(c2nc(C(F)(F)F)ccc2CNC(=O)Nc2cccc3c2OCC(=O)N3)CC1 [compound 13, 1-((2-(4-(methyl-[^3H])piperidin-1-yl-4-[^3H])-6-(trifluoromethyl)pyridin-3-yl)methyl)-3-(3-oxo-3,4-dihydro-2H-benzo[b][1,4]oxazin-8-yl)urea] |  |  | no appreciable change | stable | ≤ 5 min | ≤ 2 min | 
C=C(C)[C@]12C[C@@H](C)[C@@]34O[C@](Cc5ccccc5)(O[C@@H]1[C@@H]3C=C(COC(=O)Cc1ccc(O)c(OC)c1)C[C@]1(O)C(=O)C(C)=C[C@@H]41)O2 [compound 1, resiniferatoxin] | agonist | 1 fold |  |  |  |  | approximately 20 fold
